The test system of one series is BJeLR. The experiment in a line: Cytotoxicity against human BJeLR cells up to 20 ug/ml after 48 hrs by alamar blue assay. The series is classed as functional, cell-based. Put shortly:
(§1)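 Cells grown in DMEM/M199 with heat-inactivated FBS at 37°C, 5% CO2, ≤20 passages. Compounds in DMSO diluted into medium, then 2-fold serial dilutions in medium; 1000 cells/well treated for 48 h. Viability read by adding Alamar Blue (50% in growth medium), incubating 16 h, then fluorescence at 544 excitation/590 emission; concentration-response curves generated.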
(Resazurin is reduced to fluorescent resorufin, in cell work by metabolically active cells.)

The next series has as its system BJeH-LT. The series is described as follows: Cytotoxicity against human BJeH-LT cells up to 20 ug/ml after 48 hrs by alamar blue assay. The series is classed as functional, cell-based. A digest of the protocol:
as §1

Series [1] can be described thus: Cytotoxicity against human BJeH-LT cells after 48 hrs by alamar blue assay. The series is classed as cell-based. Put shortly:
as §1

Series [2] in a line: Selectivity ratio of IC50 for human BJeH-LT cells to IC50 for human BJeLR cells. Format: ADME, cell-based. The settings on record: BJeH-LT cells versus BJeLR cells, read-out: Ratio IC50.
Series [3] can be described thus: Cytotoxicity against human BJeLR cells expressing HRAS G12V mutant after 48 hrs by alamar blue assay. The series is classed as functional, cell-based. Put shortly: (§2)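 BJ fibroblast lines: BJeLR (hTERT, SV40 large and small T, HRASV12) and DRD (hTERT, SV40 small T, dominant-negative p53, cyclin D1, mutant CDK4, HRASV12), grown in DMEM/M199/heat-inactivated FBS for ≤20 passages. Compounds were taken from DMSO into medium as 2-fold serial dilutions. 1000 cells/well were exposed for 48 h at 37°C, 5% CO2. Alamar Blue was added for 16 h, then fluorescence read at excitation 544, emission 590.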

A short description of series [4]: Aqueous solubility of the compound. Format: physicochemical.
In a further series the test system is MEF. The series is described as follows: Cytotoxicity against MEF expressing K-rasG12D after 48 hrs by CellTiter-Glo assay. The settings on record: Mus musculus. Format: functional, cell-based.
Series [5] can be described thus: Cytotoxicity against human BJeH cells after 48 hrs by alamar blue assay. Format: cell-based.
Series [6] is described as follows: (§3) Selectivity ratio of IC50 for human BJeH cells to IC50 for human BJeLR cells. Format: ADME, cell-based. The settings on record: BJeH cells versus BJeLR cells, read-out: Ratio IC50.
Series [7] is described as follows: as §3. Format: ADME, cell-based. The settings on record: BJeH cells versus BJeLR cells, read-out: Ratio IC50. This is another data set of the same source.
A further series concerns BJ. The experiment in a line: Cytotoxicity against human BJ cells expressing HRAS G12V mutant with alternative oncogenic constructs after 48 hrs by alamar blue assay. Format: functional, cell-based. A digest of the protocol: as §2
Series [8] is described as follows: Drug degradation in PBS/DMSO assessed as GSH-adduct formation after 1 hr in the presence of GSH and triethylamine. The series is classed as physicochemical. The settings on record: buffer.
Series [9] is described as follows: Drug degradation in PBS assessed as racemisation after 48 hrs by HPLC/MS analysis. The following applies: buffer. The series is classed as physicochemical.

The text below walks through data of ChEMBL document CHEMBL1949667, “Development of small-molecule probes that selectively kill cells induced to express mutant RAS” (Bioorg Med Chem Lett, 2012).

Converted amounts (≈) assume the structure as drawn. The source made the active and inactive calls. The rule behind the calls is not given here. Where only a bound is given, the exact number is not on record here.

`Cn1ncc([N+](=O)[O-])c1C(=O)N1CCN(C(c2ccccc2)c2ccccc2)CC1`: the inhibition entry in the series with BJeLR and with BJeH-LT was “inactive” each time.
In general, IC50 refers to the concentration needed to halve the response being measured. Take `O=C(c1ccc([N+](=O)[O-])o1)N1CCN(C(c2ccccc2)c2ccccc2)CC1`: the midpoint of inhibition in series [1], the IC50, lay at 18900 nM. Besides, the inhibition result in the series on BJeLR is “inactive”.
With `COc1ccc(N(C(=O)CCl)C(C(=O)NC2CCCCC2)c2cccs2)cc1Cl` (racemic), the concentration for half-maximal inhibition (IC50) came out at 270 nM in series [1] and 113 nM in series [3]. Further, the selectivity ratio in [2] is 2.4.
As to `Cc1onc(C(=O)N2CCN(Cc3ccccc3)CC2)c1[N+](=O)[O-]`, the inhibition result in the series on BJeLR and with BJeH-LT was “inactive” throughout.
As to `O=C(c1cc([N+](=O)[O-])ccn1)N1CCN(C(c2ccccc2)c2ccccc2)CC1`, the IC50 in [1] was determined as 49700 nM; in [3], 37300 nM. In addition, the selectivity ratio in series [2] worked out at 1.33.
In the same order, the values of `Cc1onc(C(=O)N2CCN(C(c3ccccc3)c3ccc(Cl)cc3)CC2)c1[N+](=O)[O-]` (racemic) are 510 nM, 129 nM and 4.
The like results for `Cc1onc(C(=O)N2CCN(C(c3ccc(F)cc3)c3ccc(F)cc3)CC2)c1[N+](=O)[O-]` were, in that order, 757 nM, 183 nM and 4.1.
One may read the solubility as the concentration that dissolves in the medium under given conditions. `Cc1onc(C(=O)N2CCN(C(c3ccccn3)c3ccccn3)CC2)c1[N+](=O)[O-]`: the solubility in series [4] (buffer) was above 500 µM. In addition, the inhibition result with BJeLR and in the series with BJeH-LT was “inactive” each time.
Take `Cc1onc(C(=O)NCCNC(c2ccccc2)c2ccccc2)c1[N+](=O)[O-]`: the IC50 in series [3] came out at 21600 nM. In addition, the inhibition entry in the series on BJeH-LT was “inactive”.
`COc1cccc(N(C(=O)CCl)C(C(=O)NCCc2ccccc2)c2cccs2)c1` (racemic): the half-inhibitory concentration (IC50) worked out at 2400 nM in series [1] and 170 nM in [3]. Further, the selectivity ratio in [2] was 14.
The like results for `COc1ccc(N(C(=O)CCl)C(C(=O)NCCc2ccccc2)c2ccc(Cl)s2)cc1Cl` (racemic) were, in that order, 133 nM, 61 nM and 2.2.
The like results for `Cc1onc(C(=O)N2CCCN(C(c3ccccc3)c3ccccc3)CC2)c1[N+](=O)[O-]` were, in that order, 2790 nM, 773 nM and 3.6.
As to `Cc1onc(C(=O)N2CCN(C(c3ccncc3)c3ccncc3)CC2)c1[N+](=O)[O-]`, in series [4] (buffer), the solubility is above 500 µM. Moreover, the inhibition entry in the series with BJeLR and in the series on BJeH-LT was “inactive” each time.
On to `COc1ccccc1N1CCN(C(=O)c2noc(C)c2[N+](=O)[O-])CC1`, for which the inhibition entry with BJeLR and in the series with BJeH-LT was “inactive” in each case.
Consider `O=C(NCCc1ccccc1)C(c1cccs1)N(C(=O)CCl)c1cccc(Cl)c1` (racemic), for which the values for the IC50 in series [1] and in series [3] were 331 nM and 156 nM, respectively. In series [2], the selectivity ratio came to 2.1.
As to `CCC(=O)N1CCN(C(=O)c2noc(C)c2[N+](=O)[O-])CC1`, the inhibition entry in the series on BJeLR and in the series with BJeH-LT was “inactive” throughout.
Take `COc1ccc(N(C(=O)CCl)C(C(=O)NCn2nnc3ccccc32)c2cccs2)cc1Cl` (racemic): the values for the half-maximal inhibitory concentration (IC50) in [1] and in [3] were 242 nM and 102 nM, respectively.
As to `O=C(c1n[nH]cc1[N+](=O)[O-])N1CCN(C(c2ccccc2)c2ccccc2)CC1`, the inhibition result in the series with BJeLR and in the series on BJeH-LT was “inactive” throughout.
Consider `COc1ccc(N(C(=O)CCl)C(C)(C)C(=O)NCCc2ccccc2)cc1Cl`, for which the IC50 in series [1] worked out at 127 nM; in series [3], 58 nM. Also, in series [2], the selectivity ratio came out at 2.2.
As to `Cc1onc(C(=O)NCc2ccc(F)cc2)c1[N+](=O)[O-]`, the inhibition entry in the series on BJeLR and in the series with BJeH-LT was “inactive” each time.
As to `COc1ccc(C(c2ccc(OC)cc2)N2CCN(C(=O)c3noc(C)c3[N+](=O)[O-])CC2)cc1`, the half-inhibitory concentration (IC50) in series [1] is 5320 nM; in series [3] it was 1570 nM. In addition, the selectivity ratio in series [2] was determined as 3.4.
Turning to `COc1ccc(N(C(=O)CCl)C(C(=O)NCCc2ccccc2)c2nc(C)cs2)cc1Cl` (racemic), the IC50 in series [1] was 19800 nM; in series [3] it was 8260 nM. For the same compound, in [2], the selectivity ratio is 2.4.
With `COC(=O)c1ccc(C2c3[nH]c4ccccc4c3C[C@@H](C(=O)OC)N2C(=O)CCl)cc1` (stereo partly specified), the selectivity ratio in series [2] was found to be 8. This compound also registered an IC50 in series [3] of 100 nM.
For the compound `C[C@H](CN1CCCC1)C(=O)c1ccc(C(F)(F)F)cc1` [LANPERISONE], the IC50 with MEF is 4000 nM.
With `Cc1onc(C(=O)N2CCN(C(c3ccc(Cl)cc3)c3ccc(Cl)cc3)CC2)c1[N+](=O)[O-]`, the IC50 in series [1] worked out at 272 nM; in series [5], 628 nM; in series [3] it was 71 nM; with BJ it was 107 nM. Also, the figures for the selectivity ratio in series [2], in [6] and in [7] were 3.9, 4 and 4, respectively.
In the case of `COc1ccc(N(C(=O)CCl)C(C(=O)NCCc2ccccc2)C2CCCCC2)cc1Cl` (racemic), the values for the IC50 in [1] and in series [3] were 1180 nM and 505 nM, respectively. Also, in series [2], the selectivity ratio stood at 2.3.
In the same order, the values of `COc1ccc(N(CC(=O)NCCc2ccccc2)C(=O)CCl)cc1Cl` are 531 nM, 231 nM and 2.3.
Regarding `COc1ccc(N(C(=O)CCl)C(C(=O)NCCc2ccccc2)c2cccs2)cc1Cl` (racemic), the IC50 in series [1] was determined as 578 nM; in series [5], 2400 nM; in [3] it was 25 nM; in the series on BJ it was 34 nM. In addition, the Drug degradation entry is “Active” in [8] and “Not Active” in series [9]. For the same compound, the solubility in series [4] (aqueous, read-out: solubility) came out at 16 µM (≈ 7.64 µg/mL).
`COc1ccc(N(C(=O)CCl)C(C(=O)NCCc2ccccc2)C(C)C)cc1Cl` (racemic): the values for the 50% inhibitory concentration (IC50) in series [1] and in series [3] were 1300 nM and 895 nM, respectively. In series [2], the selectivity ratio turned out to be 1.5.
Take `Cn1cc([N+](=O)[O-])c(C(=O)N2CCN(C(c3ccccc3)c3ccccc3)CC2)n1`: the inhibition result in the series with BJeLR and with BJeH-LT was “inactive” each time.
Regarding `Cc1ccc(C(=O)N2CCN(C(c3ccccc3)c3ccccc3)CC2)c([N+](=O)[O-])c1`, the inhibition result in the series with BJeLR and with BJeH-LT was “inactive” in each case.
Consider `COc1ccc(N(C(=O)CCl)C(C(=O)NCS(=O)(=O)c2ccc(C)cc2)c2cccs2)cc1Cl` (racemic), for which the IC50 in [1] was found to be 208 nM; in [3] it was 89 nM. Moreover, in series [4] (aqueous, read-out: solubility), the solubility was below 1 µM.
With `Cc1onc(C(=O)N2CCN(C(c3ccccc3)c3ccccc3)CC2)c1[N+](=O)[O-]`, the concentration for half-maximal inhibition (IC50) in series [1] worked out at 4970 nM; in series [3], 1030 nM. The selectivity ratio in series [2] came to 4.8.
As to `Cc1onc(C(=O)N2CCOCC2)c1[N+](=O)[O-]`, the inhibition entry in the series on BJeLR and with BJeH-LT was “inactive” each time.
`COc1ccc(N(C(=O)CCl)C(C(=O)NCc2ccccc2)c2cccs2)cc1Cl` (racemic): the IC50 stood at 179 nM in series [1] and 75 nM in [3]. For the same compound, the selectivity ratio in series [2] turned out to be 2.4.
The like results for `COc1ccc(N(C(=O)CCl)C(C(=O)NCCc2ccccc2)c2cccs2)cc1` (racemic) were, in that order, 1700 nM, 220 nM and 7.8.
